# PubChem BioAssay
# Activity calls are given as the source filed them.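 How the source made its calls, unless noted: active means mean duplicate potentiation above the buffer control mean plus 5 SD of buffer wells; inactive means the rest.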
# Experiments:
# [1] = nonspecific flux increase, KCNQ1-free cells – parental CHO cells, counter-screen for KCNQ1 potentiator project (AID 493006;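 active means duplicate-averaged activation above buffer control mean plus 5 SD of those controls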;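 on activation: fluorescence ratio of max minus min over baseline after K+ and Tl+ depolarization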); settings: parental CHO-K1 cells, FluxOR thallium flux, at 10 µM; stronger effect = higher value
# In short: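 Material: untransfected host CHO-K1 cells with FluxOR thallium dye. Timing: overnight 37 °C plating, 90 min RT dye, 20 min compound. Detection: kinetic FluxOR fluorescence, 10 s baseline, 110 s after stimulus. Read-out basis: max-minus-min fluorescence over baseline, percent of buffer-to-R-L3 span. Replicates: duplicate wells per compound, percent values averaged.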
# [2] = molecular target: Potassium voltage-gated channel subfamily KQT member 1 (Homo sapiens) (UniProt P51787); assay: enhancement of KCNQ1 channel thallium flux – FluxOR thallium flux, CHO cells, duplicates, confirmation (AID 493007;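 active means potentiation averaged over duplicate wells exceeding buffer-only control mean by more than 3 SD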;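 on outcome: cells depolarized by a potassium plus thallium sulfate stimulus after compound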); settings: KCNQ1 cell line, FluxOR thallium flux fluorescence, at 10 µM; stronger effect = higher value, % of reference activator effect, buffer zero
# Chain of Potassium voltage-gated channel subfamily KQT member 1 (Homo sapiens) (P51787 whole entry, looked up): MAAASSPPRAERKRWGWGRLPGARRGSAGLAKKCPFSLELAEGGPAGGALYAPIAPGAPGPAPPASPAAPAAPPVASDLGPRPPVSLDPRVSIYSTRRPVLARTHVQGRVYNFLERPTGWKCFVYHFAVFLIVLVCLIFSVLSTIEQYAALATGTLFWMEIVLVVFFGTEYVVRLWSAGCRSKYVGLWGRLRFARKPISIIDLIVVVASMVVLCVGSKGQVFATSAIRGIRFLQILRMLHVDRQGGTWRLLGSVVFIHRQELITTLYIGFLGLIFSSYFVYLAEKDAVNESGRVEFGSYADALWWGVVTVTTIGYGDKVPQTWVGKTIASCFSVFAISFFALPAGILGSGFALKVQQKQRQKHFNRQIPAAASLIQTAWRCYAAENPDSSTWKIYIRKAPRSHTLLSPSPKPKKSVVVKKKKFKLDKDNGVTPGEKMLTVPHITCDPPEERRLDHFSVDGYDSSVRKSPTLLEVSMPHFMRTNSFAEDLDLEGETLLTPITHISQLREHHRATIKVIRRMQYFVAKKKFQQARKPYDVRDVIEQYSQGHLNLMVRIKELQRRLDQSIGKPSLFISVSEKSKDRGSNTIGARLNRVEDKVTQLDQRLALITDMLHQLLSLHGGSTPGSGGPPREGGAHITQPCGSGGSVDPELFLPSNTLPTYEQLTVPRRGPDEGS
# In short: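 Test system – KCNQ1-expressing CHO cell line · Incubation – FluxOR dye loading 90 min, compound exposure 20 min, room temperature · Detection – FluxOR Tl+ flux fluorescence, 10 s baseline plus 110 s recording · Controls – buffer-only wells as 0% and R-L3 activator as 100%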
# [3] = molecular target: Potassium voltage-gated channel subfamily KQT member 2 (Rattus norvegicus) (UniProt O88943); assay: KCNQ2 thallium flux enhancement – KCNQ2-CHO-K1 cells, selectivity assay for KCNQ1 potentiator project (AID 493009); settings: FluxOR thallium flux fluorescence, at 10 µM; stronger effect = higher value, scaled: buffer 0, activator control 100;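 further: assay conditions were tuned for KCNQ1 rather than KCNQ2 modulators; signal is max minus min fluorescence divided by baseline after thallium stimulus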
# Chain of Potassium voltage-gated channel subfamily KQT member 2 (Rattus norvegicus) (O88943 whole entry, looked up): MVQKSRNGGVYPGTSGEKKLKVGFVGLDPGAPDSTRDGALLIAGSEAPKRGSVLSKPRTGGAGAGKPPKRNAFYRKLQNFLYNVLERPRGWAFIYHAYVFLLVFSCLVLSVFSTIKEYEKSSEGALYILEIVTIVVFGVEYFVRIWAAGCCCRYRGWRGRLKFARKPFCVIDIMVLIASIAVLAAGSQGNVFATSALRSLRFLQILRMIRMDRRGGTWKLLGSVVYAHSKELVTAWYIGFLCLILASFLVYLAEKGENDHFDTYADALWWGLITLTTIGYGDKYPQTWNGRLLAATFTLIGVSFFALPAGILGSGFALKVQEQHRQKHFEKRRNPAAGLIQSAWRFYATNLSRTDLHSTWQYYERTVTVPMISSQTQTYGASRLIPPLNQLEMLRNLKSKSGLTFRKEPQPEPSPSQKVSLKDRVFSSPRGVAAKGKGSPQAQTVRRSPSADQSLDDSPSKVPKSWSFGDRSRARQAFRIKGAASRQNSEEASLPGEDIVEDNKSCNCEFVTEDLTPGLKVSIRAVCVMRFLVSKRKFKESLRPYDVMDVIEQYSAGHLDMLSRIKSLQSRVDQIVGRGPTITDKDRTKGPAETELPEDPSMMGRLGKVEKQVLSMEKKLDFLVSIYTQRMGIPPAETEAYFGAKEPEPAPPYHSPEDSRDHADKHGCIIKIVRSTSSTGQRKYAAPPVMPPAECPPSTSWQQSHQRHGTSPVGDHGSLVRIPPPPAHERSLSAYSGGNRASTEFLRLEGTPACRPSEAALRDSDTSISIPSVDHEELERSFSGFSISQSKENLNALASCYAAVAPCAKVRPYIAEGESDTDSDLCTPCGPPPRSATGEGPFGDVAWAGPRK
# [4] = molecular target: Potassium voltage-gated channel subfamily KQT member 1 (Homo sapiens) (UniProt P51787); assay: KCNQ1 activators by electrophysiology – IonWorks patch clamp, KCNQ1-CHO cells, orthogonal assay for KCNQ1 potentiator project, confirmation (AID 493184;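 active means current rise at least 3 SD above the untreated control mean in each of two repeat wells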); settings: automated patch clamp current, at 10 µM; stronger effect = higher value
# In short: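 Read-out: Percent current increase versus pre-compound level | Assay system: CHO cells carrying KCNQ1 | Measured by: Automated perforated-patch electrophysiology | Medium: External bath solution at pH 7.4 | Dosing: One dose, 10 µM final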
Structure (SMILES),activation [1],potentiation [2],potentiation [3],outcome [4],outcome [1],outcome [2],outcome [3]
Cc1ccc(NC(=O)C(=O)NNC(=O)c2ccccc2C)cc1Cl,304% (active),112% (active),400% (active),inactive,,,
Cc1ccc2c(c1)c(C)c(C)n2CC(O)CN1CCCCC1C (stereo not given),,,,inactive,inactive,inactive,inactive
CCn1nnc2cc(C(=O)Nc3cc(S(C)(=O)=O)ccc3Cl)ccc21,,,,inactive,inactive,inactive,inactive
S=c1[nH]cc(Cc2ccccc2)s1,205% (active),28.5% (active),216% (active),inactive,,,
CCc1nnc(NC(=O)c2ccc(S(=O)(=O)N(CC)Cc3ccccc3)cc2)o1,254% (active),107% (active),270% (active),inactive,,,
CCc1ccccc1NC(=O)C1CCN(C(=O)N2CCOc3ccccc32)CC1,,,,inactive,inactive,inactive,inactive
S=C(Nc1ccc(Br)cc1)N1CCn2cccc2C1c1cccnc1 (stereo not given),,,,inactive,inactive,inactive,inactive
O=C(COc1ccc(C(=S)N2CCC(Cc3ccccc3)CC2)cc1)N1CCOCC1,,,,inactive,inactive,inactive,inactive
O=C(COC(=O)CNC(=O)c1ccc(Cl)cc1Cl)Nc1cccc(S(=O)(=O)N2CCCC2)c1,,,,inactive,inactive,inactive,inactive
Cc1ccc(Oc2ccc(NC(=O)Cn3ccsc3=N)cc2)cc1,,,,inactive,inactive,inactive,inactive
CN1CCN(c2ccccc2NC(=S)NC(=O)c2cc3ccccc3o2)CC1,,,,inactive,inactive,inactive,inactive
CCOC(=O)c1c(C)[nH]c(C(=O)Cn2nnc(-c3ccccc3Cl)n2)c1C,,,,inactive,inactive,inactive,inactive
Nc1cc(=O)[nH]c(SCC(=O)N2CCN(S(=O)(=O)c3ccc4ccccc4c3)CC2)n1,,,,inactive,inactive,inactive,inactive
COc1cc(CNCc2ccccn2)ccc1OCc1ccc(Cl)cc1,,,,inactive,inactive,inactive,inactive
CCOC(=O)Cn1c2ccccc2c2nc3ccccc3nc21,,,,inactive,inactive,inactive,inactive
Cc1ccc(N=Cc2cc(Br)cc(Cl)c2O)cc1,201% (active),19% (active),142% (active),inactive,,,
O=C(NC(=S)Nc1ccccc1N1CCCC1)c1cccs1,150% (active),104% (active),212% (active),inactive,,,
Cc1ccc(C2C(/C=C3/SC(=S)NC3=O)=C(c3cccs3)Oc3ccccc32)cc1 (stereo not given),142% (active),33% (active),,inactive,,,inactive
Cc1ccc(-c2ccc(=O)n(Cc3cccc(Br)c3)n2)cc1,,,,inactive,inactive,inactive,inactive
CCCN(CCC)C(=S)NC(=O)c1ccc(-c2ccccc2)cc1,436% (active),248% (active),556% (active),inactive,,,

Structure (SMILES),activation [1],potentiation [2],potentiation [3],outcome [4],outcome [1],outcome [2],outcome [3]
COc1ccc(-n2nc3c(c2NC(=O)c2ccc4c(c2)OCO4)CS(=O)(=O)C3)cc1,224% (active),75.5% (active),206% (active),inactive,,,
OC(C#CCCN1CCCCC1)(c1ccccc1)c1ccccc1,,,,inactive,inactive,inactive,inactive
CCSc1nnc(NS(=O)(=O)c2ccc(OC)cc2)s1,,,,inactive,inactive,inactive,inactive
CCN(CC(=O)Nc1ccc(OC)cc1)C(=O)CSCC(=O)Nc1ccc(C)cc1,,,,inactive,inactive,inactive,inactive
O=c1[nH]c(Nc2ccccc2)cc2cc(Br)ccc12,,,,inactive,inactive,inactive,inactive
CCOc1ccc2nc(N3C(=O)/C(=C/c4ccccc4)NC3=S)sc2c1,442% (active),367% (active),700% (active),inactive,,,
CC(O)Cc1cn([C@@H](CCCCN)C(=O)N2CCNCC2)nn1 (stereo not given in full),,,,inactive,inactive,inactive,inactive
c1csc(-c2csc3ncnc(NCCCN4CCOCC4)c23)c1,,,,inactive,inactive,inactive,inactive
CCC(C(=O)OCC(=O)NC(=O)NC(C)(C)C)c1ccccc1 (stereo not given),,,,inactive,inactive,inactive,inactive
CCOC(=O)c1ccccc1N1C(=O)CSC1=S,,,,inactive,inactive,inactive,inactive
Cc1cc(/C=N/NC(=O)CC#N)c(C)n1-c1ccc([N+](=O)[O-])cc1,,,,inactive,inactive,inactive,inactive
COc1ccc(CCN(C)CC(O)COc2c(C)ccc(C)c2C)cc1OC (stereo not given),,,,inactive,inactive,inactive,inactive
CC(/C=C1\SC(=S)N(NS(=O)(=O)c2ccccc2)C1=O)=C\c1ccccc1,304% (active),157% (active),318% (active),inactive,,,
CCCCOC(=O)c1ccc(NC(=S)NC(=O)c2c(Cl)cnn2C)cc1,,77.5% (active),160% (active),inactive,inactive,,
CC(Sc1nnnn1-c1ccc(O)cc1)C(=O)NC1CCCCC1C (stereo not given),,,,inactive,inactive,inactive,inactive
CCCn1nnnc1SCC(=O)c1ccc2c(c1)OCCO2,,,,inactive,inactive,inactive,inactive
CCOC(=O)C1=NN(C(=O)c2ccccc2)C(O)(c2ccc(C)cc2)C1 (stereo not given),141% (active),49.5% (active),216% (active),inactive,,,
COc1ccc(N2CCN(C(=O)COC(=O)/C=C/c3ccc(OC(F)F)cc3)CC2)cc1,178% (active),64.5% (active),228% (active),inactive,,,
Cc1ccc(-c2nc3c(Cl)cc(Cl)cc3c(=O)n2O)cc1,828% (active),414% (active),820% (active),inactive,,,
CSC(=S)N/N=C(\C)c1ccc(Br)cc1,309% (active),132% (active),258% (active),inactive,,,

Structure (SMILES),activation [1],potentiation [2],potentiation [3],outcome [4],outcome [1],outcome [2],outcome [3]
Cc1[nH]n(C(N)=S)c(=O)c1N=Nc1ccc2ccccc2c1,150% (active),238% (active),628% (active),inactive,,,
O=C(NC(=S)Nc1ccc(N2CCCCC2)cc1)c1ccco1,214% (active),180% (active),228% (active),inactive,,,
Cc1cccc(CS(=O)(=O)c2ncc(CO)n2C)c1,,,,inactive,inactive,inactive,inactive
Cc1ccc(-n2c(=S)[nH]c3sc4c(c3c2=O)CCC4)cc1,158% (active),42.5% (active),176% (active),inactive,,,
Cc1ccc(Cl)cc1N1CCN(C(=O)c2ccc(CN3CCOCC3)cc2)CC1,,,,inactive,inactive,inactive,inactive
CC(/C=C1\SC(=S)N(NS(=O)(=O)c2ccc(C)cc2)C1=O)=C\c1ccccc1,507% (active),424% (active),666% (active),inactive,,,
S=c1nc(C2CCCCC2)n(-c2ccccc2)[nH]1,356% (active),117% (active),362% (active),inactive,,,
CC1CCc2c(sc3[nH]c(=S)n(C)c(=O)c23)C1 (stereo not given),446% (active),254% (active),552% (active),inactive,,,
Cc1ccc(C2=CSC3=NS(=O)(=O)CCN23)cc1,,,,inactive,inactive,inactive,inactive
CCOC(=S)NC(=O)c1sc2ccccc2c1Cl,398% (active),122% (active),404% (active),inactive,,,
Cc1cccc(C(=O)NC(=S)NNC(=O)COc2ccc(Cl)cc2)c1,140% (active),52% (active),186% (active),inactive,,,
S=c1[nH]nc(-c2ccco2)n1/N=C/c1ccc(Cl)c(Cl)c1,512% (active),290% (active),145% (active),inactive,,,
CCCCOC(=O)c1ccc(NC(=S)NC(=O)c2c(Cl)cnn2CC)cc1,208% (active),196% (active),298% (active),inactive,,,
CC(C)c1nc2n[nH]c(N)c2c2c1CCCC2,,,,inactive,inactive,inactive,inactive
COc1cc(/C=N/NC(=O)c2ccoc2C)ccc1OCCN1CCCCC1,,23.5% (active),,inactive,inactive,,inactive
CC(C)CC(=O)O/N=C1\C(=O)N(c2ccccc2)c2ccccc21,,,,inactive,inactive,inactive,inactive
O=C(COc1ccc(Cl)cc1)NNC(=O)C(=O)NC1CCCCC1,,,158% (active),inactive,inactive,inactive,
O=c1[nH]cc(-c2ccccc2)c(=O)[nH]1,,,,inactive,inactive,inactive,inactive
CCc1ccc(CNC(=O)CCn2nc(C)c3c(C)n(-c4ccccc4)nc3c2=O)cc1,,,,inactive,inactive,inactive,inactive
Cc1cc(/C=N/NC(=O)c2cccs2)c(C)n1-c1ccccc1,,,,inactive,inactive,inactive,inactive
